In assay [1] the test system is Escherichia coli. Briefly: Antibacterial activity against Escherichia coli ATCC 25922 at 1.88 mg/mL after 24 hrs by disk diffusion assay. It counts as functional, organism-based. In a few lines: (§1)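 Disk diffusion on Mueller–Hinton agar, run per CLSI recommendations. Sterile 6 mm cellulose disks each carried 20 μL of a DMSO solution. Reference drugs were dosed to equal the maximum amount releasable from the calixarene podands. Disks with DMSO alone served as solvent controls. Plates were incubated at 37 °C, and growth-inhibition zone diameter (mm) was read at 24 h.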
On the technique in general: Agar diffusion results depend on both activity and mobility in agar.

Assay [2] relates to Enterococcus faecalis. Description: Antibacterial activity against Enterococcus faecalis ATCC 29212 at 1.88 mg/mL after 24 hrs by disk diffusion assay. It counts as functional, organism-based. The method in brief:
as §1

Assay [3] deals with Staphylococcus aureus. Briefly: Antibacterial activity against Staphylococcus aureus ATCC 29213 at 1.88 mg/mL after 24 hrs by disk diffusion assay. The class given is functional, organism-based. The method in brief: as §1
The test system of assay [4] is Staphylococcus aureus. Briefly: Antibacterial activity against Staphylococcus aureus ATCC 25923 at 1.88 mg/mL after 24 hrs by disk diffusion assay. It counts as functional, organism-based. The method in brief: as §1
Assay [5] has as its system Pseudomonas aeruginosa. Briefly: Antibacterial activity against Pseudomonas aeruginosa ATCC 27853 at 1.88 mg/mL after 24 hrs by disk diffusion assay. The class given is functional, organism-based. The method in brief: as §1
The subject of assay [6] is Staphylococcus aureus. Briefly: Antibacterial activity against Staphylococcus aureus ATCC 25923 at 10 mg/mL freshly prepared compound after 24 hrs by disk diffusion assay. The class given is functional. In a few lines: (§2)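 Disk diffusion on Mueller–Hinton agar per CLSI recommendations. Sterile 6 mm cellulose disks were impregnated with 20 μL of the DMSO solution at the stated concentration. Plates were incubated at 37 °C and growth-inhibition zone diameters were read at 24 h. Disks carrying DMSO alone served as solvent control.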

For assay [7], the system named is Staphylococcus aureus. Briefly: Antibacterial activity against Staphylococcus aureus ATCC 25923 at 10 mg/mL 1 month old compound stored at 4 degree C after 24 hrs by disk diffusion assay. The note with it: ATCC 25923, 24 h, read-out: DIZ. The class given is functional. The method in brief: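 Disk diffusion on Mueller–Hinton agar per CLSI recommendations. The DMSO solution had been stored 1 month at 4 °C before use and was compared with a freshly prepared solution. Sterile 6 mm cellulose disks were impregnated with 20 μL. Plates were incubated at 37 °C and inhibition zone diameter was read at 24 h.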

Assay [8] deals with Staphylococcus aureus. Description: Antibacterial activity against Staphylococcus aureus ATCC 29213 at 10 mg/mL after 24 hrs by disk diffusion assay. It counts as functional, organism-based. In a few lines: as §2
Assay [9] deals with Enterococcus faecalis. Description: Antibacterial activity against Enterococcus faecalis ATCC 29212 at 10 mg/mL after 24 hrs by disk diffusion assay. It counts as functional, organism-based. In a few lines: as §2
Assay [10] concerns Escherichia coli. Description: Antibacterial activity against Escherichia coli ATCC 25922 at 10 mg/mL after 24 hrs by disk diffusion assay. It counts as functional, organism-based. In a few lines: as §2
For assay [11], the system named is Staphylococcus aureus. Briefly: Antibacterial activity against Staphylococcus aureus ATCC 25923 at 10 mg/mL after 24 hrs by disk diffusion assay. The class given is functional. The note with it: ATCC 25923, 24 h, read-out: DIZ. In a few lines:
as §2

Assay [12] has as its system Staphylococcus aureus. Briefly: Antibacterial activity against Staphylococcus aureus ATCC 29213 at 3.25 mg/mL after 24 hrs by disk diffusion assay. The class given is functional, organism-based. The method in brief:
as §2

Assay [13] deals with Enterococcus faecalis. Briefly: Antibacterial activity against Enterococcus faecalis ATCC 29212 at 3.25 mg/mL after 24 hrs by disk diffusion assay. It counts as functional, organism-based. The method in brief: as §2
Assay [14] has as its system Escherichia coli. Briefly: Antibacterial activity against Escherichia coli ATCC 25922 at 3.25 mg/mL after 24 hrs by disk diffusion assay. The class given is functional, organism-based. In a few lines: as §2
Assay [15] deals with Staphylococcus aureus. Description: Antibacterial activity against Staphylococcus aureus ATCC 25923 at 3.25 mg/mL after 24 hrs by disk diffusion assay. It counts as functional, organism-based. The method in brief: as §2
In assay [16] the test system is Pseudomonas aeruginosa. Description: Antibacterial activity against Pseudomonas aeruginosa ATCC 27853 at 3.25 mg/mL after 24 hrs by disk diffusion assay. It counts as functional, organism-based. In a few lines: as §2
Assay [17] relates to Escherichia coli. Description: Antibacterial activity against Escherichia coli ATCC 25922 at 2.83 mg/mL after 24 hrs by disk diffusion assay. The class given is functional, organism-based. The method in brief: as §2
In assay [18] the test system is Enterococcus faecalis. Briefly: Antibacterial activity against Enterococcus faecalis ATCC 29212 at 2.83 mg/mL after 24 hrs by disk diffusion assay. The class given is functional, organism-based. The method in brief: as §2
Assay [19] relates to Staphylococcus aureus. Description: Antibacterial activity against Staphylococcus aureus ATCC 29213 at 2.83 mg/mL after 24 hrs by disk diffusion assay. It counts as functional, organism-based. The method in brief:
as §2

In assay [20] the test system is Staphylococcus aureus. Description: Antibacterial activity against Staphylococcus aureus ATCC 25923 at 2.83 mg/mL after 24 hrs by disk diffusion assay. It counts as functional, organism-based. The method in brief:
as §2

Assay [21] deals with Pseudomonas aeruginosa. Description: Antibacterial activity against Pseudomonas aeruginosa ATCC 27853 at 2.83 mg/mL after 24 hrs by disk diffusion assay. The class given is functional, organism-based. The method in brief: as §2
The subject of assay [22] is Staphylococcus aureus. Description: Antibacterial activity against Staphylococcus aureus ATCC 29213 at 1.25 mg/mL after 24 hrs by disk diffusion assay. It counts as functional, organism-based. In a few lines:
as §2

Assay [23] has as its system Enterococcus faecalis. Description: Antibacterial activity against Enterococcus faecalis ATCC 29212 at 1.25 mg/mL after 24 hrs by disk diffusion assay. The class given is functional, organism-based. In a few lines: as §2
The subject of assay [24] is Staphylococcus aureus. Briefly: Antibacterial activity against Staphylococcus aureus ATCC 25923 at 1.25 mg/mL after 24 hrs by disk diffusion assay. The class given is functional, organism-based. The method in brief:
as §2

The subject of assay [25] is Staphylococcus aureus. Briefly: Antibacterial activity against Staphylococcus aureus ATCC 25923 at 5.8 mg/mL after 24 hrs by disk diffusion assay. It counts as functional, organism-based. The method in brief: as §2
In assay [26] the test system is Staphylococcus aureus. Briefly: Antibacterial activity against Staphylococcus aureus ATCC 29213 at 5.8 mg/mL after 24 hrs by disk diffusion assay. It counts as functional, organism-based. The method in brief:
as §2

The test system of assay [27] is Staphylococcus aureus. Description: Antibacterial activity against Staphylococcus aureus ATCC 29213 at 2.53 mg/mL after 24 hrs by disk diffusion assay. The class given is functional, organism-based. In a few lines: as §2
Assay [28] deals with Enterococcus faecalis. Briefly: Antibacterial activity against Enterococcus faecalis ATCC 29212 at 2.53 mg/mL after 24 hrs by disk diffusion assay. It counts as functional, organism-based. In a few lines:
as §2

For assay [29], the system named is Escherichia coli. Briefly: Antibacterial activity against Escherichia coli ATCC 25922 at 2.53 mg/mL after 24 hrs by disk diffusion assay. It counts as functional, organism-based. In a few lines:
as §2

Assay [30] relates to Staphylococcus aureus. Briefly: Antibacterial activity against Staphylococcus aureus ATCC 25923 at 2.53 mg/mL after 24 hrs by disk diffusion assay. It counts as functional, organism-based. The method in brief: as §2
For assay [31], the system named is Pseudomonas aeruginosa. Description: Antibacterial activity against Pseudomonas aeruginosa ATCC 27853 at 2.53 mg/mL after 24 hrs by disk diffusion assay. The class given is functional, organism-based. The method in brief:
as §2

The subject of assay [32] is Enterococcus faecalis. Description: Antibacterial activity against Enterococcus faecalis ATCC 29212 at 5.8 mg/mL after 24 hrs by disk diffusion assay. It counts as functional, organism-based. The method in brief: as §2
Assay [33] concerns Escherichia coli. Briefly: Antibacterial activity against Escherichia coli ATCC 25922 at 5.8 mg/mL after 24 hrs by disk diffusion assay. It counts as functional, organism-based. The method in brief: as §2
The subject of assay [34] is Staphylococcus aureus. Briefly: Antibacterial activity against Staphylococcus aureus ATCC 29213 at 5 mg/mL after 24 hrs by disk diffusion assay. It counts as functional, organism-based. In a few lines: as §2
In assay [35] the test system is Enterococcus faecalis. Briefly: Antibacterial activity against Enterococcus faecalis ATCC 29212 at 5 mg/mL after 24 hrs by disk diffusion assay. It counts as functional, organism-based. In a few lines: as §2
Assay [36] deals with Escherichia coli. Briefly: Antibacterial activity against Escherichia coli ATCC 25922 at 5 mg/mL after 24 hrs by disk diffusion assay. It counts as functional, organism-based. The method in brief:
as §2

For assay [37], the system named is Staphylococcus aureus. Briefly: Antibacterial activity against Staphylococcus aureus ATCC 25923 at 5 mg/mL after 24 hrs by disk diffusion assay. The class given is functional, organism-based. In a few lines: as §2
Assay [38] deals with Pseudomonas aeruginosa. Briefly: Antibacterial activity against Pseudomonas aeruginosa ATCC 27853 at 5 mg/mL after 24 hrs by disk diffusion assay. It counts as functional, organism-based. The method in brief:
as §2

Molecules are shown by their SMILES. The source made the active and inactive calls. The rule behind the calls is not given here.

For `CCn1cc(C(=O)O)c(=O)c2ccc(C)nc21`, the result in the assay on Escherichia coli [1], in the assay with Staphylococcus aureus [3] and in the assay on Staphylococcus aureus [4] was Active. Moreover, the result in the assay with Enterococcus faecalis [2] and in the assay with Pseudomonas aeruginosa [5] was inactive.
For the compound `CCn1cc(C(=O)OCCCOc2c3cc(C(C)(C)C)cc2Cc2cc(C(C)(C)C)cc(c2O)Cc2cc(C(C)(C)C)cc(c2OCCCOC(=O)[C@@H]2N4C(=O)[C@@H](NC(=O)COc5ccccc5)[C@H]4SC2(C)C)Cc2cc(C(C)(C)C)cc(c2O)C3)c(=O)c2ccc(C)nc21`, in the assay with Staphylococcus aureus [6], the “diameter of the inhibition zone (DIZ)” value came to 30 mm. For the same compound, the zone of inhibition at 10000 µg/mL in the assay with Staphylococcus aureus [7] was 35 mm; with Staphylococcus aureus [11], 31.5 mm. In addition, the outcome in the assay with Staphylococcus aureus [8], in the assay with Enterococcus faecalis [9] and in the assay with Escherichia coli [10] was inactive.
In the case of `CC(C)(C)c1cc2c(O)c(c1)Cc1cc(C(C)(C)C)cc(c1OCCCO)Cc1cc(C(C)(C)C)cc(c1O)Cc1cc(C(C)(C)C)cc(c1OCCCO)C2`, the result in the assay on Staphylococcus aureus [12], in the assay with Enterococcus faecalis [13], in the assay on Escherichia coli [14], in the assay on Staphylococcus aureus [15] and in the assay with Pseudomonas aeruginosa [16] was inactive.
As for `CC1(C)S[C@@H]2[C@H](NC(=O)COc3ccccc3)C(=O)N2[C@H]1C(=O)O`, the outcome with Escherichia coli [17], with Enterococcus faecalis [18] and in the assay with Pseudomonas aeruginosa [21] was inactive. The result in the assay with Staphylococcus aureus [19], in the assay on Staphylococcus aureus [20], in the assay with Staphylococcus aureus [22], in the assay with Enterococcus faecalis [23] and in the assay on Staphylococcus aureus [24] was Active.
`CC(C)(C)c1cc2c(O)c(c1)Cc1cc(C(C)(C)C)cc(c1OCCCOC(=O)[C@@H]1N3C(=O)[C@@H](NC(=O)COc4ccccc4)[C@H]3SC1(C)C)Cc1cc(C(C)(C)C)cc(c1O)Cc1cc(C(C)(C)C)cc(c1OCCCOC(=O)[C@@H]1N3C(=O)[C@@H](NC(=O)COc4ccccc4)[C@H]3SC1(C)C)C2`: the outcome in the assay with Staphylococcus aureus [25] was Active. Besides, the outcome in the assay on Staphylococcus aureus [26], in the assay on Staphylococcus aureus [27], in the assay on Enterococcus faecalis [28], with Escherichia coli [29], with Staphylococcus aureus [30] and with Pseudomonas aeruginosa [31] was inactive. The result in the assay with Enterococcus faecalis [32] and in the assay with Escherichia coli [33] was inactive.
With `CCn1cc(C(=O)OCCCOc2c3cc(C(C)(C)C)cc2Cc2cc(C(C)(C)C)cc(c2O)Cc2cc(C(C)(C)C)cc(c2OCCCOC(=O)c2cn(CC)c4nc(C)ccc4c2=O)Cc2cc(C(C)(C)C)cc(c2O)C3)c(=O)c2ccc(C)nc21`, the outcome in the assay on Staphylococcus aureus [34], in the assay on Enterococcus faecalis [35], in the assay on Escherichia coli [36], in the assay with Staphylococcus aureus [37] and in the assay with Pseudomonas aeruginosa [38] was inactive.

The values above are taken from ChEMBL document CHEMBL1938293, “Molecular drug-organiser: synthesis, characterization and biological evaluation of penicillin V and/or nalidixic acid calixarene-based podands” (2011).
